Shown are actives, neighbours in structure and some others; about 3.6% of the full set was active somewhere.
PAFAH2 inh: inhibitors of human PAFAH2; Q99487; recombinant PAFAH2, FP-rhodamine activity probe, fluorescence polarization; inhibition, % at 3.39 µM; hit rate 0.99% among 340,000;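 active = inhibition above the mean over all tested compounds plus 3 SD, cut at about 30% in these data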;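 also: inhibitors block probe labeling of enzyme so polarization drops; 0% = enzyme with DMSO and 100% = wells lacking PAFAH2 protein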
PAFAH1B2 inh: blocks human PAF acetylhydrolase 1b catalytic subunit 2. P68402. recombinant PAFAH1B2, FP-rhodamine activity probe, fluorescence polarization. inhibition, % at 3.39 µM. hit rate 1.2% among 340,000. AID 492953;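 active = inhibition above the mean of all tested compounds plus 3 SD, cut at about 24% in these data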;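 also: 0% = enzyme with DMSO and 100% = wells lacking PAFAH1B2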
PAFAH1B3 inh: inhibitors of human PAFAH1B3 | hit rate 0.28% among 340,000 | recombinant PAFAH1B3, FP-rhodamine probe, fluorescence polarization | inhibition, % at 3.39 µM | Q15102;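 active = inhibition above the screen-wide average of all tested compounds plus 3 SD, cut at about 25% in these data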;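 also: 0% = enzyme with DMSO only and 100% = wells lacking PAFAH1B3 protein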
Target sequence (Q15102 whole entry, looked up): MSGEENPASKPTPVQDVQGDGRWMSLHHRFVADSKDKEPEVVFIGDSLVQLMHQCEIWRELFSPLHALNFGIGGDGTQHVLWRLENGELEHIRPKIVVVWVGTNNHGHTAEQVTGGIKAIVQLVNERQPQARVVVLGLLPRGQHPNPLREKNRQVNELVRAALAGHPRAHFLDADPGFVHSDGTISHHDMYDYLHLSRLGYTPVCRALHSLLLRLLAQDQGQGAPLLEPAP
IMP-1 inh: inhibitors of Pseudomonas aeruginosa IMP-1 metallo-beta-lactamase; inhibition, % at 5.6 µM; hit rate 0.45% among 290,000; purified IMP-1, nitrocefin hydrolysis, epi-absorbance fluorescence;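 active = inhibition above the mean plus 3 SD of all compounds in the same screening run, cut at about 4.5% in these data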;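 also: 0% = IMP-1 with DMSO and 100% = DMSO wells lacking enzyme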
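System – purified recombinant IMP-1 beta-lactamase · Input – IMP-1 dispensed at 0.2 nM · Timing – 15 min preincubation plus 25 min reaction at 25 °C · Signal – Epi-absorbance fluorescence, 480 nm excitation, 530 nm emission · Measure – percent IMP-1 inhibition derived from blank-referenced optical density · Controls – Enzyme-plus-DMSO low control, enzyme-free DMSO high control · Replication – singlicate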
VIM-2 inhibitor: inhibitors of Pseudomonas aeruginosa VIM-2 metallo-beta-lactamase | AID 1527 | inhibition, % at 5.6 µM | hit rate 0.89% among 290,000 | purified VIM-2, nitrocefin hydrolysis, epi-absorbance fluorescence;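 active = inhibition above the mean of all tested compounds plus 3 SD, cutoff set per screening run, cut at about 7.5% in these data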;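 also: red hydrolysis product quenches plate fluorescence so inhibitors raise well fluorescence; 0% = enzyme with DMSO and 100% = DMSO without enzyme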
pPAFAH inh: pPAFAH (human) enzyme inhibition; Q13093; recombinant pPAFAH, FP-rhodamine probe fluorescence polarization; inhibition, % at 3.39 µM; hit rate 1.5% among 330,000; AID 463082;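 active = inhibition above the mean inhibition across the screen plus 3 SD, cut at about 25% in these data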;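 also: inhibitors block binding of the rhodamine activity-based probe so polarization drops; 0% = enzyme with DMSO and 100% = wells lacking pPAFAH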
Target sequence (Q13093 whole entry, looked up): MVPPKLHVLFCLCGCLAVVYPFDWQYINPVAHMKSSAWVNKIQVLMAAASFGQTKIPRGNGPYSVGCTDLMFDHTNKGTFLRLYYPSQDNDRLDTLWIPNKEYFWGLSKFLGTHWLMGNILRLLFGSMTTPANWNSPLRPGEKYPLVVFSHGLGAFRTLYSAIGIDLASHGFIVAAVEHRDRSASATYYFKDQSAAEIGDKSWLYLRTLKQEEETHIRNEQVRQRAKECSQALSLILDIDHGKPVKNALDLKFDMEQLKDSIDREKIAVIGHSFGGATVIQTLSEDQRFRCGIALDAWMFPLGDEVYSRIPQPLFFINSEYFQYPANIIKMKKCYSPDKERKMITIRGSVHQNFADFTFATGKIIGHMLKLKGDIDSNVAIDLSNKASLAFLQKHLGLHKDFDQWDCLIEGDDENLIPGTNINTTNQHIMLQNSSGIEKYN
PAFAH2 confirm: confirmation of human PAFAH2 inhibitors; shares compounds with PAFAH2 inh; recombinant PAFAH2, FP-rhodamine activity probe, fluorescence polarization; inhibition, % at 3.39 µM; hit rate 65% among 2,300;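 active = mean inhibition over three repeats above a set limit taken from the earlier primary screen, cut at about 30% in these data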;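 also: inhibitor blocks binding of rhodamine activity probe so polarization falls; 0% = enzyme with DMSO and 100% = wells lacking PAFAH2 protein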
Starred values were filed as active, the others as inactive; / = no result shown.

SMILES	PAFAH2 inh	PAFAH1B2 inh	PAFAH1B3 inh	IMP-1 inh	VIM-2 inhibitor	pPAFAH inh	PAFAH2 confirm
Nc1cc(C(F)(F)F)ccc1NCCc1ccccn1	64*	6	5	-3	2	7	52*
COc1ccc(Nc2cc(C)nc3ncnn23)c(OC)c1	1	4	2	-2	6	3	/
CCCCn1c(=N)c(S(=O)(=O)c2ccc(Br)cc2)cc2c(=O)n3cccc(C)c3nc21	-6	3	7	-4	-6	6	/
O=C(COC(=O)c1ccc2ncsc2c1)NCc1ccccc1Cl	84*	8	3	/	/	0	67*
Cc1ccc2nc(-c3ccccc3)oc(=O)c2c1	86*	0	4	-1	2	1	69*
O=C(COC(=O)CCC(=O)c1cccs1)Nc1ccc(F)c(F)c1F	3	1	3	/	/	8	/
O=[N+]([O-])c1cc(Cl)c2cccnc2c1O	5	-5	8	-6	-3	7	/
COc1ccccc1/C=C/C(=O)OCC(=O)Nc1ccc2c(c1)OCO2	79*	0	7	/	/	16	85*
COc1ccc(C(=O)OCC(=O)c2ccc[nH]2)cc1	40*	-3	-2	/	/	4	31*
Cc1noc(NC(=O)c2ccccc2C(F)(F)F)c1C#N	38*	1	8	-2	-2	3	1
COc1ccc(C(=O)OCC(=O)NCC2CCCCC2)c(OC)c1	66*	2	0	/	/	/	57*
Cc1ccc(C(=O)OCC(=O)NCc2ccco2)cc1	45*	1	2	-6	-5	3	37*
Cc1cc(C)c(C)c(S(=O)(=O)N2CCC(C(=O)N3CC(C)CC(C)C3)CC2)c1C (configuration not stated)	4	1	-11	/	/	1	/
C[C@]12c3[nH]c4ccc(Cl)cc4c3CCN1C(=O)[C@@H](CC(=O)NCCN1CCOCC1)C[C@@H]2C(=O)N1CCCCC1	-2	1	6	/	/	2	/
CCN(CC)c1ccc(C(=O)OCC(=O)Nc2sccc2C#N)cc1	47*	-3	-6	-1	1	9	54*
CC(NC(=O)COC(=O)/C=C/c1ccc2c(c1)OCO2)c1ccccc1 (configuration not stated)	47*	7	1	/	/	1	38*
C/C(=N\Nc1ccc(S(N)(=O)=O)cc1[N+](=O)[O-])c1cccnc1	12	3	2	-5	-3	-2	/
Cc1cc(C)cc(NS(=O)(=O)c2cc3[nH]c(=O)c(=O)[nH]c3cc2C)c1	-1	5	0	-4	-3	-3	/
Cc1nn(-c2ccc(F)cc2)c(Cl)c1C(=O)N(C)CC(=O)Nc1cccc(F)c1	-1	-2	3	/	/	-2	/
O=C(NC1CCCCCC1)c1ccc(CS(=O)Cc2cccc(Cl)c2)o1 (configuration not stated)	2	-1	3	-4	-4	7	/
O=C(COC(=O)c1cccc(S(=O)(=O)N2CCCC2)c1)Nc1ccccc1C(F)(F)F	45*	1	-3	/	/	/	40*
O=c1oc2ccccc2c(Nc2ccccc2O)c1[N+](=O)[O-]	-10	5	-2	-3	-2	3	/
CCCC1OC23CCCCC2C(C#N)(C(=N)O3)C1(C#N)C#N (configuration not stated)	30*	15	21	-2	-1	13	0
Cc1ccc2nc(-c3ccccn3)cc(C(=O)NCCc3ccc(F)cc3)c2c1	-4	0	0	-4	-4	2	/
O=C(Nc1nnc2n1CCS2)c1ccc(Br)o1	-2	3	6	-2	-4	3	/
SMILES	PAFAH2 inh	PAFAH1B2 inh	PAFAH1B3 inh	IMP-1 inh	VIM-2 inhibitor	pPAFAH inh	PAFAH2 confirm
CC(=O)N(C)c1ccc(C=C2C=Cc3ccccc32)cc1	11	1	2	/	/	/	/
Cc1ccccc1-c1cc(=O)c2c(O)cccc2o1	-1	-1	7	/	/	3	/
COc1cccc(NC(=O)COC(=O)c2ccccc2SCC(=O)N2CCCC2)c1	82*	-1	1	/	/	3	81*
O=C(COC(=O)CC1CC2CCC1C2)NCc1ccc(F)cc1 (configuration not stated)	50*	15	16	/	/	22	39*
CCCN1CCC(=NNc2ccc(C(=O)O)cc2)CC1	35*	3	12	-2	-2	3	3
CC(C)c1ccc(S(=O)(=O)N2CCN(CC(=O)c3ccc(O)c(O)c3)CC2)cc1	17	6	7	-2	1	20	/
COc1ccc(OCCOC(=O)c2cc(S(=O)(=O)N3CCOCC3)c(Cl)cc2Cl)cc1	1	-2	-7	/	/	4	/
Cc1ccc(S(=O)(=O)N2CCCCC2)cc1NC(=O)COC(=O)c1cccn1C	39*	6	-1	/	/	6	32*
COc1ccc(C(=O)OCC(=O)Nc2cc(C)on2)c(OC)c1OC	68*	2	2	-2	-3	3	65*
Cn1c(=O)[nH]c(=O)c2c1nc(NC1CCCCC1)n2Cc1ccccc1	2	7	5	-3	-3	3	/
COc1ccc(C(=O)OCC(=O)NCC2CCCO2)c(F)c1 (configuration not stated)	38*	3	4	/	/	8	34*
O=C(COC(=O)C1CCCCC1)Nc1cc([N+](=O)[O-])ccc1F	49*	18	12	0	2	10	28
CCOc1ccc(C(=O)OCC(=O)NC(C)C)cc1	55*	-1	0	-2	-1	2	43*
O=C(COC(=O)c1cccs1)Nc1ccc(F)c(F)c1	79*	-1	4	/	/	9	81*
O=C1/C(=C\c2ccccn2)SC(=S)N1Nc1ncc(C(F)(F)F)cc1Cl	34*	10	12	-1	-2	-5	26
CC(=O)Nc1ccc(C(=O)OCC(=O)Nc2ccccc2Sc2ccccc2)cc1	24	-7	-2	-3	0	-1	/
C[C@@H]1COC(=O)[C@@H](Cc2ccc(F)cc2)C/C=C\C[C@H](CC(=O)N(CCO)Cc2ccccc2)C(=O)N1	5	21	5	/	/	3	/

High-throughput results from PubChem.
